eIF4H FP inh – inhibitors of RNA binding by human eIF4H | eIF4H fluorescence polarization binding assay | inhibition, % at 35 µM | 290,000 compounds, 0.94% hits | AID 2012;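 also: calls also rest on retests at 20 µM and on dose response follow-up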
PABP1 MLLE inh – blocks PAM2 peptide binding to the PABP1 MLLE domain. P11940. GST-MLLE / FITC-PAM2 fluorescence polarization. inhibition, % at 20 µM. 360,000 compounds, 0.36% hits. AID 588489; in the data active = inhibition above about 35%, passing the limit was not always enough
HCV NS3 hel inh – blocks Hepatitis C virus NS3 helicase unwinding; NS3 helicase DNA unwinding, Cy5 molecular beacon fluorescence; inhibition, % at 10.9 µM; 290,000 compounds, 0.56% hits;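 active = inhibition above the mean of all tested compounds plus 3 SD, set per campaign, cut at about 35% in these data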
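Test system: hepatitis C virus NS3 helicase domain fragment enzyme. Also added: annealed dual-labelled DNA beacon duplex, ATP-started. Timing: 60 min unwinding reaction at 25 °C after ATP addition. Technique: Cy5 fluorescence. Measure: % inhibition of unwinding.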
ZTA DNA inh – counter-screen for EBNA-1 inhibitors: inhibitors of Epstein-Barr virus ZTA | P03206 | ZTA-DNA binding, fluorescence polarization | inhibition, % at 11 µM | 320,000 compounds, 0.15% hits | AID 2234; in the data active = inhibition above about 33%
Target sequence (P03206 whole entry, looked up): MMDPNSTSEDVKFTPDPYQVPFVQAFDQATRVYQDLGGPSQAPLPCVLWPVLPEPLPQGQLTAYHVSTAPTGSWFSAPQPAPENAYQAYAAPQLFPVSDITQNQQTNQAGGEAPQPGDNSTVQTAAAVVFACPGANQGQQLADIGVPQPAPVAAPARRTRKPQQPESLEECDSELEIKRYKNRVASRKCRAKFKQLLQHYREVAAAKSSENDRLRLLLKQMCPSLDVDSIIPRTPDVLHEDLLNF
EBNA-1 inh – blocks EBNA-1 binding to DNA; EBNA-1 DNA binding, fluorescence polarization; inhibition, % at 14.8 µM; 300,000 compounds, 0.34% hits; in the data active = inhibition above about 28%
PABP FP inh – PABP-poly(A) binding inhibition; P11940; PABP-poly(A) RNA binding, fluorescence polarization; inhibition, % at 35 µM; 290,000 compounds, 1% hits; AID 2014;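 also: calls also rest on retests at 20 µM and on dose response follow-up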
Each line names hits and unclear results; the compound was inactive in the other large screens. The list is not random: actives were taken first. Their share in the collection is about 2.1%. Unless noted, no rule for the calls is given here.

CCOc1ccc(C2C(C#N)=C(N)SC(N)=C2C#N)cc1OCC	eIF4H FP inh 122 (no result: HCV NS3 hel inh)
O=c1cc(-c2cc3ccccc3o2)c2cc(O)ccc2o1	eIF4H FP inh 80, PABP FP inh 60
COCC(C)n1c(SCC(=O)Nc2nccs2)nc2ccccc2c1=O (stereo not given)	PABP1 MLLE inh 44 (no result: eIF4H FP inh, HCV NS3 hel inh, EBNA-1 inh, PABP FP inh)
CC(=O)NC(=S)c1c(N)n(Cc2ccccc2)c(=O)n(C)c1=O	none (no result: PABP1 MLLE inh)
COC(=O)Nc1ccc(SCC(=O)c2cccc([N+](=O)[O-])c2)cc1	PABP1 MLLE inh 42
O=C(CSc1ccc2c(c1)OCCO2)Nc1cccnc1Cl	none
CSc1nc(N(CCO)CCO)c2sc3nc(-c4ccco4)c4c(c3c2n1)CCC4	eIF4H FP inh 89, PABP FP inh 91 (no result: ZTA DNA inh, EBNA-1 inh)
CCSc1nnc(NC(=O)CSc2sc3c(O)cc(=O)[nH]c3c2C#N)s1	eIF4H FP inh 91, PABP FP inh 64
COc1cc(O)c2c(c1)OC(C)(C)CC2=O	none
Cc1ccc(OCCCC(=O)N2CCN(S(=O)(=O)c3cccc(F)c3)CC2)cc1	none (no result: eIF4H FP inh, HCV NS3 hel inh, PABP FP inh)
Cc1ccc(S(=O)(=O)NCc2ccc3c(c2)cc(C)n3C)cc1	eIF4H FP inh 58, PABP FP inh 4.3
O=C(CSc1nc2c(c(=O)n1-c1ccc(Cl)cc1)SCC2)Nc1nccs1	none
COc1ccc(/C=N/NC2=NCCCCC2)c(OC)c1	eIF4H FP inh active, PABP FP inh 67.5
COc1ccc(C(=O)N[C@H](C(=O)N2CCN(c3ccccc3F)CC2)C(C)C)cc1	none
CS(=O)(=O)c1ccc(C(=O)Nc2ccc(N3CCCC3)cc2)c(Cl)c1	eIF4H FP inh 82, PABP FP inh 6.5
O=C(NC(c1ccccc1)c1cc(Cl)c2cccnc2c1O)c1cccnc1 (stereo not given)	none (no result: PABP1 MLLE inh)
CSc1nc(SCCO)c2sc3nc(-c4ccco4)c4c(c3c2n1)CC(C)(C)OC4	PABP FP inh 59 (no result: ZTA DNA inh, EBNA-1 inh)
CCC(=O)Nc1ccc(Cl)c(NC(=S)NC(=O)COc2ccccc2)c1	PABP1 MLLE inh 39
CCOC(=O)c1cc(CC)sc1/N=C/C1=C(O)CC(C)(C)CC1=O	none
COc1cc2[nH]c(=S)n(Cc3ccco3)c(=O)c2cc1OC	eIF4H FP inh 52, PABP FP inh 23
CCc1oc(C(=O)O)cc1CN(CC)CC	none
O=C1Nc2ccc(S(=O)(=O)N3CCCC3)c3ccc(S(=O)(=O)N4CCCC4)c1c23	none
CCCCS(=O)(=O)N1CCCC(C(=O)Nc2ccc(Cl)cn2)C1 (stereo not given)	none
O=C1CC(SC(=S)C2CCCC2=O)C(=O)N1 (stereo not given)	PABP1 MLLE inh 46 (no result: eIF4H FP inh, HCV NS3 hel inh, ZTA DNA inh, EBNA-1 inh, PABP FP inh)
O=C(Cc1c(F)cccc1Cl)NNC(=O)c1ccc(Br)s1	none (no result: eIF4H FP inh, HCV NS3 hel inh, ZTA DNA inh, EBNA-1 inh, PABP FP inh)
COc1ccccc1N1CCN(C(=O)c2oc3c(c2C)C(=O)CC(C)(C)C3)CC1	none
COC(=O)CC(NC(=S)NC(=O)c1ccccc1)c1ccc(Br)cc1 (stereo not given)	PABP1 MLLE inh 46
O=C1CCC(C(=O)N2CCOCC2)CN1Cc1cccc(C(F)(F)F)c1 (stereo not given)	none
N#Cc1cccc(C(c2nnnn2Cc2ccccc2)N2CCCC2)c1 (stereo not given)	none
CCCCN(C=O)c1c(CC)nc2ccc(C(=O)NCCCn3ccnc3)cn12	none (no result: eIF4H FP inh, HCV NS3 hel inh, ZTA DNA inh, EBNA-1 inh, PABP FP inh)
O=[N+]([O-])c1ccc(S(=O)(=O)Nc2ccc3c(c2)OCCO3)cc1	PABP1 MLLE inh 41
Cc1ccc(S(=O)(=O)Nc2cccc(-n3cnnn3)c2)cc1C(=O)O	none
CCn1c(C)c(C(C)=O)c(N2CCN(c3cccc(Cl)c3)CC2)nc1=S	eIF4H FP inh inconclusive, PABP FP inh inconclusive
COc1ccc(CCn2c(=N)c(S(=O)(=O)c3ccc(C)cc3)cc3c(=O)n4ccccc4nc32)cc1	eIF4H FP inh inconclusive, PABP FP inh 27.8
O=C(/C=C/c1ccco1)c1cccnc1	eIF4H FP inh 56, PABP FP inh 27
CCOC(=O)C1C(=O)NC(N2CCCCC2)=NC1c1ccccc1 (stereo not given)	none
CCN(CC)S(=O)(=O)c1cc(NC(=O)Cn2ncc(Cl)c(Cl)c2=O)ccc1C	PABP FP inh 14.1
COc1ccc2c(c1)CC/C(=C\Nc1ccc3c(c1)OCO3)C2=O	eIF4H FP inh 66, PABP FP inh 58
c1ccc(Cc2nnc3sc(-c4cccnc4)nn23)cc1	none
COc1ccc(C(C(=O)NC2CCCC2)N(C(=O)c2snc(C(N)=O)c2N)c2cccc(O)c2)cc1 (stereo not given)	eIF4H FP inh 68
CCOc1ccc(CC(=O)N2CCN=C2SCc2ccc([N+](=O)[O-])cc2)cc1	eIF4H FP inh active, PABP FP inh 67.8
O=C(NCc1ccccc1)c1ccc2nccnc2c1	none
Cc1ccc(N2C(=N)/C(=C3/Nc4ccccc4S3)C(c3ccccc3)C2=O)cc1 (stereo not given)	eIF4H FP inh 84, PABP FP inh 0.6
OCc1ccccc1SSc1ccccc1CO	PABP1 MLLE inh 41 (no result: eIF4H FP inh, HCV NS3 hel inh, PABP FP inh)
CN1c2ccccc2C(O)=C(C(=S)Nc2ccc(F)c(Cl)c2)S1(=O)=O	PABP1 MLLE inh 47.7
O=C(NCCO)/C(=C\c1cccs1)NC(=O)c1cccs1	PABP FP inh 120
CCc1ccc(OCC(=O)Nc2ccc(S(=O)(=O)N3CCCC3)cc2)c(Br)c1	none
O=C(NNC(=O)c1cc2ccccc2[nH]1)OCc1ccccc1	none (no result: eIF4H FP inh, HCV NS3 hel inh, ZTA DNA inh, EBNA-1 inh, PABP FP inh)
CC(C)c1ccc(O)c(NC(=S)NC(=O)c2ccc3c(c2)OCO3)c1	PABP1 MLLE inh 46.8
COc1ccc(C(=S)N2CCN(c3ccccc3C)CC2)cc1	PABP1 MLLE inh 42
CCOC(=O)C1(C)CCCN(C(=O)c2cccs2)C1 (stereo not given)	none (no result: eIF4H FP inh, HCV NS3 hel inh, ZTA DNA inh, EBNA-1 inh, PABP FP inh)
N#C/C(=C(/O)CSc1ncn[nH]1)c1nc2ccccc2[nH]1	PABP FP inh 43
COc1ccc(NS(=O)(=O)c2ccc(N3CCOCC3)c(NC(=O)c3ccccc3Cl)c2)cc1	none
CC(C)OP(=O)(c1ccc(N(C)C)cc1)C(O)c1ccc(Br)cc1 (stereo not given)	none
O=C(Nc1cc(S(=O)(=O)Nc2ccc(Cl)cc2)ccc1N1CCCCC1)c1ccc(F)cc1Cl	PABP1 MLLE inh 43
CCCn1c(N)c(C(=O)CSc2nc(C)cs2)c(=O)n(C)c1=O	none
CC(=O)Nc1ccc(OC(=O)c2cc3ccccc3oc2=O)cc1	none
Cc1ccc2nc3c(cc(C#N)c(=O)n3CCN3CCOCC3)c(=O)n2c1	none (no result: PABP1 MLLE inh, HCV NS3 hel inh, ZTA DNA inh, EBNA-1 inh)
COC(=O)C1=C(C)NC(=O)/C1=C\c1cc(C)n(-c2cccc(C)c2)c1C	PABP FP inh 119
